Drawing on ChEMBL document CHEMBL1134627, “Synthesis of novel, potent, diol-based HIV-1 protease inhibitors via intermolecular pinacol homocoupling of (2S)-2-benzyloxymethyl-4-phenylbutanal” (J Med Chem, 2001), this text covers EC50 and Ki for six compounds.

Broadly, the Ki is the dissociation constant of the complex between target and ligand, obtained from inhibition or displacement.

Assay [1] deals with MT4. In words: Inhibitory activity against MT-4 cells, in the presence of human serum. The conditions noted are these: read-out: ED50 (the source's name). Type of assay: functional. The essentials:
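HIV cytopathic assay in MT-4 cells run in the presence of 40% human serum, with viability read out using the vital dye XTT. ED50 was calculated from the percent cytoprotection.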

Assay [2] deals with MT4. Kind of assay: Inhibitory activity against MT-4 cells. Type of assay: functional. The conditions noted are these: Homo sapiens, read-out: ED50 (the source's name). The essentials:
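HIV-induced cytopathic effect measured in MT-4 cells, with cell viability read out using the vital dye XTT. ED50 was calculated from the percent cytoprotection for each compound.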

Assay [3] deals with Human immunodeficiency virus type 1 protease (Human immunodeficiency virus 1, UniProt Q72874). In words: Inhibitory activity against HIV-1 protease (Escherichia coli). The gist of the method: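 Recombinant HIV-1 protease, cloned and expressed in E. coli. Ki values were determined with a fluorometric assay.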

For the compound `CNC(=O)[C@@H](NC(=O)[C@H](OCc1ccccc1)[C@H](O)[C@@H](O)[C@@H](OCc1ccccc1)C(=O)N[C@H](C(=O)NC)C(C)C)C(C)C`, the results for the EC50 in the assay with MT4 [1] and in the assay with MT4 [2] were 34000 nM and 1300 nM, respectively.

Regarding `O=C(NC1c2ccccc2C[C@H]1O)[C@H](OCc1ccccc1)[C@H](O)[C@@H](O)[C@@H](OCc1ccccc1)C(=O)N[C@H]1c2ccccc2C[C@H]1O` (some centres not stated), the EC50 is 1500 nM in the assay with MT4 [1] and 96 nM with MT4 [2]. In assay [3], the affinity, expressed as Ki, was 0.6 nM.

With `O=C(NC1c2ccccc2C[C@H]1O)[C@H](CCc1ccccc1)[C@@H](O)[C@H](O)[C@@H](CCc1ccccc1)C(=O)N[C@H]1c2ccccc2C[C@H]1O` (some centres not stated), the EC50 was determined as 390 nM in the assay on MT4 [1] and 93 nM with MT4 [2]. Besides, in assay [3], the inhibitory constant (Ki) turned out to be 1.1 nM.

As for `CNC(=O)[C@@H](NC(=O)[C@H](CCc1ccccc1)[C@@H](O)[C@H](O)[C@@H](CCc1ccccc1)C(=O)N[C@H](C(=O)NC)C(C)C)C(C)C`, the figures for the EC50 with MT4 [1] and in the assay on MT4 [2] were 1400 nM and 1900 nM, respectively. This compound showed a Ki in assay [3] of 0.4 nM.

Regarding `O=C(NC1c2ccccc2C[C@H]1O)[C@H](CCc1ccccc1)[C@H](O)[C@H](O)[C@@H](CCc1ccccc1)C(=O)N[C@H]1c2ccccc2C[C@H]1O` (some centres not stated), the EC50 was 15000 nM in the assay with MT4 [1] and more than 10000 nM in the assay with MT4 [2]. Affinity in assay [3] was put at a Ki of 28 nM.

Regarding `CNC(=O)[C@@H](NC(=O)[C@H](CCc1ccccc1)[C@H](O)[C@H](O)[C@@H](CCc1ccccc1)C(=O)N[C@H](C(=O)NC)C(C)C)C(C)C`, the EC50 in the assay on MT4 [1] and in the assay on MT4 [2] was more than 10000 nM in each case. In assay [3], this compound showed a Ki of 112 nM.
